Assay outcomes: PubChem BioAssay, several laboratories
The full list was thinned out, with hits kept by preference.
UPR CHOP act: activators of apoptotic arm of unfolded protein response (CHOP). CHO-CHOP luciferase reporter, UPR activation, luminescence; percent of tunicamycin response over DMSO baseline. activation, % at 10 µM. hit rate 0.34% among 330,000. AID 449763;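 active = at 10 µM dose, activation of 40% or more, normalized to positive control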
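System: CHO CHOP reporter cells. Amount: 500 cells per well. Buffer or medium: F12 medium, 10% FBS. Compound dosing: one dose, 10 µM in 0.5% DMSO. Incubation: 6 h compound exposure at 37 °C after overnight seeding. Technique: Steady-Glo luciferase luminescence. Benchmarks: tunicamycin and DMSO controls.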
V-ATPase pH: yeast V-ATPase proton transport regulation by pHLuorin; S. cerevisiae, pHLuorin cytosolic pH fluorescence; response, % at 10 µM; hit rate 0.37% among 350,000; AID 504577; in the data active = response mostly above about 7.3%, no sharp cut-off; inactive = mostly below about 5.4%; note: actives read high
Tb MetRS inh: Trypanosoma brucei MetRS inhibition. purified T. brucei MetRS, ATP depletion, Kinase-Glo luminescence. inhibition, % at 11.9 µM. hit rate 0.4% among 360,000. AID 624268;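 active = inhibition above a per-plate cutoff of the control wells' mean inhibition plus 3 SD, cut at about 5.5% in these data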
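technique = Kinase-Glo luminescence, ATP depletion format | system = purified MetRS (methionyl-tRNA synthetase) enzyme from Trypanosoma brucei | timing = 15 min preincubation, 2 h reaction, all 25 °C | evaluation = percent inhibition versus plate control medians | dosing = single dose, 11.9 µM final nominal, 0.9% final DMSO | also added = substrates ATP, L-methionine and bulk Escherichia coli tRNA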
CHOP inhibitor: CHOP inhibition in unfolded protein response; CHO-K1 CHOP-promoter luciferase, tunicamycin-induced, 15-18 h; hit rate 3.8% among 220,000; inhibition, % at 10 µM; AID 2732;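 active = compounds that reduced the stress-induced luciferase reporter signal by more than about 70% of percent inhibition, limit read from the data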
XBP1 UPR activ: activators of adaptive arm of unfolded protein response (XBP1); CHO-XBP1 luciferase reporter, IRE1-XBP1 UPR activation, luminescence; percent of tunicamycin response, DMSO as zero; activation, % at 20 µM; hit rate 0.33% among 330,000;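 active = versus positive control, 20 µM dose yields 30% or more activation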
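Material – CHO cell line with stable XBP1 luciferase reporter · Buffer or medium – F12 plus 10% FBS · Compound – single point, 20 µM final compound, 1% DMSO · Schedule – 16-18 h cell attachment at 37 °C, then 6 h compound exposure · Signal – Steady-Glo luminescence read · Benchmarks – high control tunicamycin 10 µg/mL final, low control DMSO vehicle only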
Of the large screens only hits and unclear results are named; the others gave an inactive call.

COc1cc(OC)c(OC)cc1CN(C)C(c1ccccc1)c1nnnn1-c1ccccc1C (stereo not drawn)	CHOP inhibitor 85
O=C(COC(=O)CCSc1ccccc1)Nc1cc(F)ccc1F	none
O=C(COC(=O)/C=C/c1cccc(F)c1)Nc1ccc(Cl)cn1	CHOP inhibitor 73
O=C(CCCN1C(=O)/C(=C/c2ccccc2Cl)SC1=S)NNC(=O)c1ccc(Cl)cc1	CHOP inhibitor 93
CCOc1cc(/C=N/O)ccc1OS(=O)(=O)c1ccc(C)cc1	none
NC(=O)C1(C(N)=O)OC1c1ccccc1 (stereo not drawn)	none
CC(OC(=O)Cc1ccc(Cl)cc1)C(=O)NCCC1=CCCCC1 (stereo not drawn)	none
C=CCc1ccccc1OCC(O)CN1CCN(c2ccccc2OC)CC1 (stereo not drawn)	none
COc1ccc(NC(=S)Nc2ccc(C)c(Cl)c2)cc1OC	none
CC(Sc1nc(N)c(NC(=O)c2ccc(Br)o2)c(=O)[nH]1)C(=O)O (stereo not drawn)	none (no result: CHOP inhibitor)
Cc1cc(C)c(NC(=O)CN2C(=O)NC3(CCCCC3)C2=O)c(Cl)c1	CHOP inhibitor 71
COc1cc(/C=C/c2ccc3cccc(OC)c3n2)c(O)c([N+](=O)[O-])c1	CHOP inhibitor 94
Nc1cc(-c2ccc(Br)cc2)nn1S(=O)(=O)c1cccc2nsnc12	CHOP inhibitor 86.1
FC(F)(F)c1nnc2c(Sc3ccccc3)nc3ccccc3n12	none
Brc1ccc(N=Nc2ccc3ccccc3n2)cc1	CHOP inhibitor 91
Cc1ccc(C2CC2C(=O)NNC(=S)Nc2cccc(C)c2)cc1 (stereo not drawn)	none
Fc1ccc(Oc2cc(N3CCOCC3)nc(-c3ccccc3)n2)c(F)c1	CHOP inhibitor 87.0
O=C(N/N=C/c1cccc([N+](=O)[O-])c1)c1cc2ccccc2o1	CHOP inhibitor 95.2
CCOC(=O)Cc1csc(NC(=O)CSc2nnnn2-c2ccc(C)cc2C)n1	none
CCCOc1ccc(NC(=O)C2CC(=O)N/C(=N/N=C(C)/C=C/c3ccc(N(C)C)cc3)S2)cc1 (stereo not drawn)	CHOP inhibitor 72
O=C(Nc1nc2cc(Cl)ccc2s1)C1CCCN(S(=O)(=O)c2cccc3cccnc23)C1 (stereo not drawn)	CHOP inhibitor 74.8
CCCNC(=O)C1(C)CCCN(Cc2csc3ccccc23)C1 (stereo not drawn)	none (no result: UPR CHOP act, V-ATPase pH, CHOP inhibitor, XBP1 UPR activ)
O=C(CN1c2cccc3cccc(c23)S1(=O)=O)Nc1c(F)c(F)c(F)c(F)c1F	none (no result: CHOP inhibitor)
CC1=C(/C=C/C(C)=C/C=C/C(C)=C\C(=O)O)C(C)(C)CCC1	none
CN(C)S(=O)(=O)NCCNC(=O)c1cc(OCC(F)(F)F)ccc1OCC(F)(F)F	none
Cc1nn(Cc2ccc(Cl)cc2Cl)c(Cl)c1/C=C/C(=O)OCC(=O)NCC(F)(F)F	CHOP inhibitor 76.8
O=S(=O)(c1ccc2c(c1)C(=NO)c1cc(S(=O)(=O)N3CCCCC3)ccc1-2)N1CCCCC1	UPR CHOP act 149, XBP1 UPR activ 134 (no result: CHOP inhibitor)
CC1(C(=O)NS(=O)(=O)c2ccccc2Cl)CCN1C(=O)CCC1CCCC1 (stereo not drawn)	none (no result: UPR CHOP act, V-ATPase pH, CHOP inhibitor, XBP1 UPR activ)
Nc1nc2c(Br)ccc(Br)c2cc1C(=O)NCc1cccc2ccccc12	none (no result: UPR CHOP act, V-ATPase pH, CHOP inhibitor, XBP1 UPR activ)
O=C1NC[C@@H](CCCCN2C[C@H](Cc3ccc(O)cc3)N(CCc3ccccc3)C(=O)C2=O)N(CC2CCCCC2)C1=O	none (no result: UPR CHOP act, V-ATPase pH, CHOP inhibitor, XBP1 UPR activ)
CC(=O)Nc1ccc(S(=O)(=O)N2CCN(c3cc(C)ccc3C)CC2)cc1	CHOP inhibitor 75.1
Cc1ccc(SCC(=O)Nc2cccc(-c3nnc(-c4ccco4)o3)c2)cc1	CHOP inhibitor 70.7
Cc1cc(CSc2ccccc2)ccc1NC(=O)c1ccc(Br)cc1	CHOP inhibitor 95.7
CS(=O)(=O)N(CC(=O)NCCSC1CCCCC1)c1ccc2c(c1)OCO2	V-ATPase pH 24
CN1OC[C@@H]2CN(Cc3cc(Cl)cc(Cl)c3)[C@H](c3cccc(-c4ccc(C#N)cc4)c3)C[C@@H]21	none (no result: UPR CHOP act, CHOP inhibitor, XBP1 UPR activ)
O=C(CSc1nnnn1-c1ccc(F)cc1)Nc1nc2ccccc2s1	CHOP inhibitor 70
Cc1ccc(-c2ccccc2[C@@H]2C[C@H]3CN(C)C(=O)[C@]34CCCN24)o1	none
Cc1nn(Cc2ccccc2)c(C)c1NC(=O)c1noc2c1CCc1ccccc1-2	CHOP inhibitor 85.6
CC(C)(C)c1ccc(NC(=O)CNC2CCCc3ccccc32)cc1 (stereo not drawn)	CHOP inhibitor 91
O=C(COC(=O)c1cc(Cl)nc(Cl)c1)NCc1ccc2c(c1)OCO2	none (no result: CHOP inhibitor)
CCOC(=O)Cc1nc(-c2cccc(C(F)(F)F)c2)no1	none
C[C@@H]1CN([C@@H](C)CO)C(=O)c2cccc(NS(C)(=O)=O)c2O[C@H]1CN(C)CC1CCCCC1	none (no result: CHOP inhibitor)
O=C(COC(=O)c1ccccc1)NC1CCCC1	V-ATPase pH 263.2 (no result: CHOP inhibitor)
O=C1OC(O)c2cccc3cccc1c23 (stereo not drawn)	none (no result: UPR CHOP act, CHOP inhibitor, XBP1 UPR activ)
COC(=O)[C@@]12C[C@@H](CC(=O)NCc3ccccc3)C(=O)N(Cc3ccccc3)C1=CCC(C)(C)C2	none (no result: UPR CHOP act, V-ATPase pH, CHOP inhibitor, XBP1 UPR activ)
Cc1nnc(NC(=O)c2c(-c3ccccc3Cl)noc2C)s1	none
O=C(O)C1=C[C@H](c2ccc(C(F)(F)F)cc2)C[C@H](OCc2ccc(CO)cc2)O1	none
O=[N+]([O-])c1cccc(Cl)c1NCCNc1ncc(C(F)(F)F)cc1Cl	CHOP inhibitor 78.8
N=c1ccn2c(n1)OC1[C@@H](O)[C@@H](CO)O[C@H]12 (stereo partly drawn)	none (no result: UPR CHOP act, V-ATPase pH, Tb MetRS inh, XBP1 UPR activ)
CC(C)C(NS(=O)(=O)c1cccc2nsnc12)C(=O)Nc1nc2ccc(Cl)cc2s1 (stereo not drawn)	CHOP inhibitor 88.5
Cc1ccc(/C=C/C(=O)C2C(=O)c3ccccc3C2=O)cc1	CHOP inhibitor 95.2
O=C(Nc1ccccc1-c1ccccc1)C(=O)Nc1ccccc1-c1ccccc1	none (no result: V-ATPase pH, Tb MetRS inh)
CC(C)(C)c1ccc(-c2cc(C(=O)NNC(=O)Nc3ccccc3)c3ccccc3n2)cc1	CHOP inhibitor 94
Cc1nccn1-c1cc(C(C)(C)C)nc2c(-c3ccccc3)cnn12	CHOP inhibitor 80
CCc1nc(-c2ccc(-c3ccc(OC)cc3)nc2OC)no1	CHOP inhibitor 77.2
CC(=O)c1cccc(NC(=O)/C=C/c2ccc([N+](=O)[O-])s2)c1	CHOP inhibitor 74 (no result: UPR CHOP act, XBP1 UPR activ)
COC(=O)Cc1ccc(NC(=S)N2CCN(c3ccc(F)cc3)CC2)cc1	CHOP inhibitor 72 (no result: UPR CHOP act, XBP1 UPR activ)
O=C(Nc1ccc(Br)cc1)c1ccc(F)c(S(=O)(=O)NCc2cccs2)c1	CHOP inhibitor 93
O=C(COC(=O)/C=C/c1ccc(Cl)cc1)NCCC1=CCCCC1	CHOP inhibitor 77.8
CCCCCCC(=O)Nc1ccc(Cl)cn1	none
Cc1c(Cl)cccc1-n1cnc(=O)c2ccccc21	V-ATPase pH 13 (no result: CHOP inhibitor)
CCCCCn1c(=O)[nH]c2cc(C(=O)N3CCN(Cc4ccc5c(c4)OCO5)CC3)ccc2c1=O	CHOP inhibitor 81.6
C/C(CCc1ccc2c(c1)OCO2)=N\N=C1\NC(=O)CC(C(=O)Nc2ccc(C(=O)O)cc2)S1 (stereo not drawn)	none (no result: UPR CHOP act, CHOP inhibitor, XBP1 UPR activ)
COc1cc(OC)cc(C(=O)OCc2cc3ccccc3[nH]c2=O)c1	CHOP inhibitor 84.5
NC(=O)c1ccsc1NC(=O)CSc1nnc(NC2CC2)s1	none (no result: CHOP inhibitor)
